Ecoli WT expand: E. coli BW25113 growth inhibition, expanded screen; OD600 absorbance; growth inhibition, % at 100 µM; 98,000 compounds, 0.15% hits; AID 710;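 active = growth inhibition above about 50% at one test dose, limit read from the data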;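 also: growth measured after 20 h incubation at 37 °C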
PostGolgi ctrl: yeast control strain growth, post-Golgi counter-screen; inhibition, % at 10 µM; efflux-deficient yeast background strain, growth absorbance A615, 16 h; AID 738; 98,000 compounds, 5% hits
tolC growth inh: E. coli tolC mutant growth inhibition; AID 573; 65,000 compounds, 2.2% hits; growth inhibition, % at 10 µM (by protocol); E. coli BW25113 tolC mutant growth, OD615;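 active = growth inhibition at or above a cutoff equal to the mean over every tested compound plus 3 SD, cut at about 60% in these data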;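 also: growth measured after 20 h incubation at 37 °C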
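Material: E. coli BW25113 ΔtolC::kan, tolC deletion mutant strain. Measure: percent growth inhibition. Schedule: 37 °C, 20 h exposure. Doses: single-point testing at 10 µM. Signal: A615 absorbance measurement. Buffer or medium: kanamycin-containing LB broth (50 µg/mL).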
PostGolgi yeast: growth inhibition of a yeast mutant, post-Golgi transport screen. post-Golgi transport phenotypic cell assay. inhibition, % at 10 µM. 98,000 compounds, 0.9% hits. AID 739;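 also: yeast cells grown in 1536-well plates; yeast grown about 18 h at 30C before absorbance read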
Cav32 inh: blocks human Cav3.2 T-type calcium channel. O95180. Cav3.2-expressing cells, Fluo-4 calcium fluorescence FDSS; active compounds read low. B-score at 10 µM. 100,000 compounds, 4% hits. AID 449739;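 active = single-dose well whose peak fluorescence ratio is a statistical outlier from its plate by either plate-standardised score or position-corrected B-score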
* = called active by the depositor; . = not tested or not shown. Rows were chosen to be rich in hits. Some 8.4% of all compounds tested hit in one or more screens of this group. Rule as the data show it, unless noted: active = inhibition above about 30%; inactive = the rest.

SMILES | Ecoli WT expand | PostGolgi ctrl | tolC growth inh | PostGolgi yeast | Cav32 inh
O=C(c1cc2c(s1)CCCC2)N1CCN(Cc2ccc3c(c2)OCO3)CC1 | 2 | 27 | 51 | 36* | -3.9*
Clc1ccc(C2C3=C(Nc4ncnn42)c2ccccc2CC3)cc1 (stereo not drawn) | -2 | 7 | . | 4 | -0.66
COc1ccc(OCc2nc(C#N)c(N3CCN(c4ccc(OC)cc4)CC3)o2)cc1 | -35 | 21 | 24 | -1 | -4.5*
Cc1[nH]c(=O)[nH]c(=O)c1CSc1nnc([C@@H](NC(=O)OC(C)(C)C)C(C)C)o1 | -3 | -1 | -10 | -7 | 0.066
CN(C)c1ccc2c(c1)OC(N)=C(C#N)C2c1cccc(F)c1 (stereo not drawn) | 6 | 37* | 20 | -3 | .
O=C(C(NS(=O)(=O)c1cccs1)c1ccccc1)N1CCN(c2ccccc2)CC1 (stereo not drawn) | -16 | 6 | 11 | 6 | -0.073
Cn1c(=O)[nH]c(=O)c2c1nc(Br)n2CCSc1ncccn1 | 1 | 36* | -14 | -6 | .
Oc1ccccc1CNn1cnnc1 | 0 | 10 | 1 | -3 | 0.68
COc1ccccc1C1(O)CCN(C(=O)c2cccs2)CC1 | 1 | 14 | . | 7 | .
CCOC(=O)c1sc2nc(CC(=O)OC)nc(N3CCN(c4ccccn4)CC3)c2c1C | -23 | 30* | 66* | 2 | -2.9*
O=C(NCCCc1ccccc1)c1ccccc1O | 26 | 8 | 67* | -11 | -2.6
Cn1c2ccccc2c(=O)c2c(=O)n(C3CCCCC3)c(-c3cccs3)nc21 | 16 | 26 | . | 10 | -4.3*
COc1ccc(-c2c3c(=O)n(C)c(=O)n(C)c3cn2-c2ccccc2)cc1 | -8 | 25 | 96* | 4 | .
NC(=O)CC(NC(=O)Cc1ccc(Br)cc1)c1ccc(N2CCN(c3ccc(F)cc3)CC2)c([N+](=O)[O-])c1 (stereo not drawn) | . | . | . | . | 0.97
CCOC(=O)C1CCCN(C(=O)CC(c2ccccc2)c2ccccc2)C1 (stereo not drawn) | . | . | . | . | -2.5
CCOC(=O)Nc1ccc(OC)cc1S(=O)(=O)N1CCCCC1 | 3 | 24 | -11 | -4 | -0.02
CCn1c(CSc2nc3ccccc3s2)nnc1SCC(=O)c1ccc(Cl)cc1 | -5 | 43* | . | -9 | -4.2*
N#Cc1nc(Cc2ccccc2)oc1N1CCC(C(N)=O)CC1 | 7 | -6 | -13 | 6 | -0.81
CCCCSc1nc(SCC(=O)NCc2ccco2)c2c3c(sc2n1)COC(C)(CC)C3 (stereo not drawn) | -8 | -11 | . | 0 | -5.5*
Cc1ccc(NCc2nnc(SCC(=O)Nc3ccccc3)n2CC2CCCO2)c(C)c1 (stereo not drawn) | 3 | 2 | -7 | 6 | -4.5*
CCCC(=O)NC(c1ccco1)c1c(O)ccc2ccccc12 (stereo not drawn) | -4 | 6 | . | -1 | -1.3
CN1C[C@@H]2C(c3ccc(C(F)(F)F)cc3)C3(c4ccc(C#N)cc4)CC2(C3)[C@H]1c1ccccc1 (stereo partly drawn) | . | . | . | . | -1.2
O=C(CSc1nc(C2CC2)nc2ccccc12)N1CCc2ccccc2C1 | -20 | 68* | . | -6 | .
COC(=O)CCS(=O)(=O)c1nc(-c2ccccc2)cc(C(F)(F)F)n1 | -1 | 57* | . | 0 | 0.21
O=C(Nc1ccc(Cl)c(Cl)c1)N(CCCN1CCOCC1)Cc1cccs1 | 5 | 31* | . | 15 | -0.54
SMILES | Ecoli WT expand | PostGolgi ctrl | tolC growth inh | PostGolgi yeast | Cav32 inh
Cc1onc(-c2c(Cl)cccc2Cl)c1C(=O)Nc1ccc2c(c1)OCO2 | -2 | 0 | 26 | 0 | -1.5
CC(c1nnnn1C1CCCCC1)N(Cc1ccccc1)Cc1cccnc1 (stereo not drawn) | -22 | 13 | 49 | -6 | -1.3
COc1cc2c(cc1OC)C1(NCC2)C(=O)Nc2ccccc21 (stereo not drawn) | 7 | 48* | -9 | 0 | -0.45
O=C(Nc1ccccc1)C1=C[C@@H](c2ccc(C(F)(F)F)cc2)C[C@@H](OCCCCO)O1 | . | . | . | . | -1.3
CC1=C(OC(=O)c2ccccc2)C(C)(C)C(c2ccccc2)OC1=O (stereo not drawn) | 1 | 22 | . | 1 | 0.42
COc1ccc(-n2c(Cc3cccn3C)nnc2SCC(=O)Nc2ccc(Cl)cc2)cc1 | -3 | 7 | 20 | -7 | -4.5*
O=C(Nc1cccc2ccccc12)c1ccc(Cn2cc(Cl)cn2)cc1 | -7 | 39* | . | -19 | -3.9*
CCOC(=O)CSc1nnc(CNC(=O)c2cccs2)n1CCc1ccccc1 | 1 | -2 | -6 | 9 | -0.33
C=CCN1C(=O)NC2(O)C(=O)c3ccccc3C12O (stereo not drawn) | 7 | 3 | . | 20 | 0.42
O=C(Nc1ccc(Cl)cc1)OCCn1nnnc1C(c1ccccc1Cl)N1CCOCC1 (stereo not drawn) | 15 | 0 | . | 3 | -6.9*

Source: PubChem
